Measured values reported in ChEMBL document CHEMBL1140296, “Anilinodialkoxyquinazolines: screening epidermal growth factor receptor tyrosine kinase inhibitors for potential tumor imaging probes” (J Med Chem, 2005).

Legend:
[1] = Lipophilicity, log P of the compound; assay type: physicochemical; conditions: octanol/water
Summary of the method: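 Log Po/w estimated by reversed-phase HPLC on a C8 column. Mobile phases were methanol with 0.25% 1-octanol and octanol-saturated water with 0.02 M MOPS and 0.15% n-decylamine, pH 7.4, at 1 mL/min. Uracil served as void marker. log k′w was obtained by linear extrapolation of retention over 60–85% methanol.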

[2] = target: T1, Epidermal growth factor receptor (Homo sapiens, UniProt P00533); assay: Displacement of [125I]4-(3-iodoanilino)-6,7-dimethoxyquinazoline from EGFR tyrosine kinase in human A431 cell membranes; set-up: species or system A-431
T1 sequence (P00533 whole entry): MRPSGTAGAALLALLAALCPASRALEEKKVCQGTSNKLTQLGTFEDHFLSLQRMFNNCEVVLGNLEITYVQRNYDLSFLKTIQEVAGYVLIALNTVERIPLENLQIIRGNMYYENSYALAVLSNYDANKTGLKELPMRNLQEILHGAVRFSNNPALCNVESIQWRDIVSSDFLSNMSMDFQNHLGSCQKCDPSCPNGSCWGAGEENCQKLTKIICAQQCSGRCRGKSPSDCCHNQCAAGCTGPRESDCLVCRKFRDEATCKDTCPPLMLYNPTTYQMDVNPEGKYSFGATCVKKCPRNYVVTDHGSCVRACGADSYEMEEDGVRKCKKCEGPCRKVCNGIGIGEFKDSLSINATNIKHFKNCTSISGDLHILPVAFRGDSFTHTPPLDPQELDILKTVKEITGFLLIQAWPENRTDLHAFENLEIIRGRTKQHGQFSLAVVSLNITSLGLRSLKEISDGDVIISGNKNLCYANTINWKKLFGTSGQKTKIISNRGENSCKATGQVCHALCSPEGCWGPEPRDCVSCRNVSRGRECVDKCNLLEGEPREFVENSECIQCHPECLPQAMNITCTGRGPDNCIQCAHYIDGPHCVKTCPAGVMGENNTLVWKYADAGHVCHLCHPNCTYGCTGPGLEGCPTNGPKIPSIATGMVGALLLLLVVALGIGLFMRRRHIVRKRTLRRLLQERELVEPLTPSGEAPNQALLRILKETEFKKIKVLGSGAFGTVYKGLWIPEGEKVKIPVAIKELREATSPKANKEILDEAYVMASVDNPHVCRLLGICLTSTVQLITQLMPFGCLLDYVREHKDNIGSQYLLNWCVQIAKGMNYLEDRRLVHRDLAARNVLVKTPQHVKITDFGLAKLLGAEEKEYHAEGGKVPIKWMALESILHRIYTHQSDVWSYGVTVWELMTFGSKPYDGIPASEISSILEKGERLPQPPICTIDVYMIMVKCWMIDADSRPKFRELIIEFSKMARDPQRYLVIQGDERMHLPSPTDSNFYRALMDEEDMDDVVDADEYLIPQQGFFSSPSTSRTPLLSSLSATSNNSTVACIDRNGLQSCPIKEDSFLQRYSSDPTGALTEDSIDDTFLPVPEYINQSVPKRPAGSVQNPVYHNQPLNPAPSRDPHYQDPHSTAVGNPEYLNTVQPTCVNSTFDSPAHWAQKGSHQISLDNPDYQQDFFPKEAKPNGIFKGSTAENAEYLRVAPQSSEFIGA

[3] = target: T1, Epidermal growth factor receptor; assay: Inhibition of human EGFR tyrosine kinase phosphorylation expressed in mouse BaF3 cells; assay type: functional, cell-based
[4] = target: Receptor tyrosine-protein kinase erbB-4 (Homo sapiens, UniProt Q15303); assay: Inhibition of human ErbB4 tyrosine kinase phosphorylation expressed in human CEM/4 cells; assay type: functional, cell-based
Receptor tyrosine-protein kinase erbB-4, sequence (Q15303 whole entry): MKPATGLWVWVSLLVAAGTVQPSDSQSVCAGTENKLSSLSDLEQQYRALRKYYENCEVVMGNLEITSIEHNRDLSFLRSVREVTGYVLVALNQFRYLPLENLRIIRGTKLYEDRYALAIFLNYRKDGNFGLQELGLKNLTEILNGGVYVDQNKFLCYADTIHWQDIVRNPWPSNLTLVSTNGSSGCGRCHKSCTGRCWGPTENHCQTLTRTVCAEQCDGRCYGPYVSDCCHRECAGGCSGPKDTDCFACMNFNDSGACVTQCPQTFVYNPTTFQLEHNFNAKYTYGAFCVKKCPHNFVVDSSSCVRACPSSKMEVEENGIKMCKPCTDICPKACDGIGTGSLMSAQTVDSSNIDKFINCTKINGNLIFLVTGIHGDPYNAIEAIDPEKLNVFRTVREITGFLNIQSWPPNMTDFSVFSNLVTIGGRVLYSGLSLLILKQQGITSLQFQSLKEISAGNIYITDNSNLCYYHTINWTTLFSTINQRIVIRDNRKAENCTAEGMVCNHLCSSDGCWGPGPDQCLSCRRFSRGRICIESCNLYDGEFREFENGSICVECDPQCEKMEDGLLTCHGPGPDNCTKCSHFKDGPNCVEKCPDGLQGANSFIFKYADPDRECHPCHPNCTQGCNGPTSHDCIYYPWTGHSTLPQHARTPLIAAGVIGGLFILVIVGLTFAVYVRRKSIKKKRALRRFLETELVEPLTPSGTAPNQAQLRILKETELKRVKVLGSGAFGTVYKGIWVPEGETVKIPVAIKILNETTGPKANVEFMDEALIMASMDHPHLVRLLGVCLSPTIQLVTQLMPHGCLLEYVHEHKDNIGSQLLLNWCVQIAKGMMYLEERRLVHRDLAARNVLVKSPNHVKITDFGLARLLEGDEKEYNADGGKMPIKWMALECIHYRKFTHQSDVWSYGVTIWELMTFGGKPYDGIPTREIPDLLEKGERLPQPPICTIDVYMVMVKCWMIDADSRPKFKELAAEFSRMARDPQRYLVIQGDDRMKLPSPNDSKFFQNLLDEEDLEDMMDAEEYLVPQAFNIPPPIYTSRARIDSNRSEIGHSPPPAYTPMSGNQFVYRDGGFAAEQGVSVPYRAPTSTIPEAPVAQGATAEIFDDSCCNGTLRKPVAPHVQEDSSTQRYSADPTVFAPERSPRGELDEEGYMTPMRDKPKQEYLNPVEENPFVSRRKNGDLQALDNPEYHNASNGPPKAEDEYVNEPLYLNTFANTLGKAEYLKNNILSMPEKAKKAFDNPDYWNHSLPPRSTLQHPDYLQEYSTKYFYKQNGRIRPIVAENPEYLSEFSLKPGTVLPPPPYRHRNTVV
Summary of the method: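 CEM cells expressing ErbB4, grown in RPMI with 10% heat-inactivated FBS and G418, then serum-starved 24 h at 37 °C. About 10^7 cells/mL given inhibitor at three to five concentrations for 2 h at 37 °C, chilled 20 min, then stimulated with NRG1β 100 ng/mL final for 7 min on ice. Lysate glycoproteins captured on ConA. Phosphotyrosine read by 4G10 immunoblot. IC50 read against DMSO standard curve.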

[5] = target: Receptor tyrosine-protein kinase erbB-2 (Homo sapiens, UniProt P04626); assay: Inhibition of human ErbB2 tyrosine kinase phosphorylation expressed in mouse BaF3 cells; assay type: functional, cell-based
Receptor tyrosine-protein kinase erbB-2, sequence (P04626 whole entry): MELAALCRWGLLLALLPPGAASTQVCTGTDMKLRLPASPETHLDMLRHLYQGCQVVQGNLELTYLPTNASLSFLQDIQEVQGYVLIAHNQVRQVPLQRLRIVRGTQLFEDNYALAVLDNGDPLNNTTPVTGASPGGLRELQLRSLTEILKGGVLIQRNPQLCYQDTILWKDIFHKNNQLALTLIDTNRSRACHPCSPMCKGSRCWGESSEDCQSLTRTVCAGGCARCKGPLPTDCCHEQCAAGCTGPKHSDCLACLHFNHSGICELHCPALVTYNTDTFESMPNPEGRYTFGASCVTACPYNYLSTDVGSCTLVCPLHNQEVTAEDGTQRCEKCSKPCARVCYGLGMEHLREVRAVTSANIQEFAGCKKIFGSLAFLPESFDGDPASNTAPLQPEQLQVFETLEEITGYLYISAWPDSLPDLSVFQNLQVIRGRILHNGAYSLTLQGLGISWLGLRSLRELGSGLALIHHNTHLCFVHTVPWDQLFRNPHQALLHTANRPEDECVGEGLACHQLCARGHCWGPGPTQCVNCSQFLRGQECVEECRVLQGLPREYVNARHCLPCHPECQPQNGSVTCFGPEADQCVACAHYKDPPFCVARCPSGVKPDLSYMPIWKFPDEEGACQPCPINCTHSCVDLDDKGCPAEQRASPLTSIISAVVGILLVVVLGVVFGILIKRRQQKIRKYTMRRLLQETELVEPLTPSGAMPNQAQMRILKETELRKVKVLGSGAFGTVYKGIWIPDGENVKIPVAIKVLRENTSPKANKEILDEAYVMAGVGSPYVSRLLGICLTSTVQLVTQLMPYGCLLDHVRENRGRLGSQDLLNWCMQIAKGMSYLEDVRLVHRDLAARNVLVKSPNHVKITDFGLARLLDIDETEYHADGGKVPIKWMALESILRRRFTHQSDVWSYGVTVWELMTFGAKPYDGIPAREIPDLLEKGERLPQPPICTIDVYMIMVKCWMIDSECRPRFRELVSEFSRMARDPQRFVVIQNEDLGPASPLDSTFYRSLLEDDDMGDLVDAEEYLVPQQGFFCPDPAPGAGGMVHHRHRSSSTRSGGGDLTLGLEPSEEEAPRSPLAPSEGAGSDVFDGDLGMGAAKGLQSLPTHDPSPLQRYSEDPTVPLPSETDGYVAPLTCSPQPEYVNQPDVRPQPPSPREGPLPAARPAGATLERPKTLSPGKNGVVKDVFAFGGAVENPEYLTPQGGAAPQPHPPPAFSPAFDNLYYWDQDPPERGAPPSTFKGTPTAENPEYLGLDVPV

logP [1] | IC50 [2] [nM] | IC50 [3] [nM] | IC50 [4] [nM] | IC50 [5] [nM] | Compound
4.31 | 0.38 | 1.2 | – | – | CCOc1cc2ncnc(Nc3cccc(Cl)c3)c2cc1OCC
3.65 | 1.05 | 6.4 | – | – | COc1cc2ncnc(Nc3cccc(I)c3)c2cc1OC
3.49 | – | – | 49 | – | COc1cc2ncnc(Nc3cccc(Br)c3)c2cc1OC
3.71 | 8.17 | 6.5 | – | – | CCOc1cc2ncnc(Nc3cccc(F)c3)c2cc1OCC
3.73 | 16 | 23.1 | – | – | CCOc1cc2ncnc(Nc3ccc(F)cc3)c2cc1OCC
3.02 | – | – | – | – | COc1cc2ncnc(NCc3ccc(F)cc3)c2cc1OC
3.78 | 17 | 6.6 | > 100 | 231 | CCOc1cc2ncnc(NCc3ccc(F)cc3)c2cc1OCC

More lines, now with the values behind:

Compound | logP [1] | IC50 [2] [nM] | IC50 [3] [nM] | IC50 [4] [nM] | IC50 [5] [nM]
COc1cc2ncnc(Nc3cc(F)cc(C(F)(F)F)c3)c2cc1OC | 4.66 | 20 | 19.1 | – | –
CCOc1cc2ncnc(Nc3ccccc3F)c2cc1OCC | 3.02 | 9.31 | 15.8 | – | –
CCOc1cc2ncnc(Nc3cc(F)cc(C(F)(F)F)c3)c2cc1OCC | 5.49 | 8.95 | > 50 | – | –
CCOc1cc2ncnc(Nc3cccc(Br)c3)c2cc1OCC | 4.4 | 0.41 | 3.2 | 50 | 215
COc1cc2ncnc(Nc3cccc(F)c3)c2cc1OC | 2.96 | – | – | – | –
COc1cc2ncnc(Nc3ccc(F)cc3)c2cc1OC | 2.87 | 51 | 19.1 | – | –
CCOc1cc2ncnc(Nc3cccc(I)c3)c2cc1OCC | 4.62 | 0.64 | 4.6 | 59 | 69
COc1cc2ncnc(Nc3cccc(Cl)c3)c2cc1OC | 3.51 | – | – | – | –
COc1cc2ncnc(Nc3ccccc3F)c2cc1OC | 2.2 | 32.2 | 12.8 | – | –
